Results: ChEMBL document CHEMBL1165972, “Selective angiotensin II AT(2) receptor agonists with reduced CYP 450 inhibition” (Bioorg Med Chem, 2010)
Activity calls are given as the source filed them. The rule behind the calls is not given here.

How the values were obtained:
[1] = Displacement of [125I]angiotensin 2 from AT1 receptor in rat liver membrane after 2 hrs by gamma counting; type: cell membranes
Method in brief: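 Rat liver membranes (5 mg original tissue) were incubated with 0.03 nM [125I]Ang II and varied test-compound concentrations. Incubation was 2 h at 25 °C. Bound and free label were separated by filtration on PEI-soaked GF/B filters and bound label was gamma counted. Nonspecific binding was taken with 1 µM Ang II.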

[2] = biological target: T1, Angiotensin type II receptor (Sus scrofa, UniProt Q2XUH7); test: Displacement of [125I]angiotensin 2 from AT2 receptor in pig uterus membrane after 1.5 hrs by gamma counting; type: cell membranes
T1 sequence (Q2XUH7 whole entry): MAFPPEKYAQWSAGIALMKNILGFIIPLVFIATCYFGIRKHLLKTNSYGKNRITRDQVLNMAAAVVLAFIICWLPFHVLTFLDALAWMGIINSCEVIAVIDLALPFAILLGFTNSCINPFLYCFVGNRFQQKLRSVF

CYP2C9 [3] = biological target: T2, CYP2C9 (Homo sapiens, UniProt P11712); test: Inhibition of human recombinant CYP2C9 at 10 uM by spectrofluorimetry; type: ADME
T2 sequence (P11712 whole entry): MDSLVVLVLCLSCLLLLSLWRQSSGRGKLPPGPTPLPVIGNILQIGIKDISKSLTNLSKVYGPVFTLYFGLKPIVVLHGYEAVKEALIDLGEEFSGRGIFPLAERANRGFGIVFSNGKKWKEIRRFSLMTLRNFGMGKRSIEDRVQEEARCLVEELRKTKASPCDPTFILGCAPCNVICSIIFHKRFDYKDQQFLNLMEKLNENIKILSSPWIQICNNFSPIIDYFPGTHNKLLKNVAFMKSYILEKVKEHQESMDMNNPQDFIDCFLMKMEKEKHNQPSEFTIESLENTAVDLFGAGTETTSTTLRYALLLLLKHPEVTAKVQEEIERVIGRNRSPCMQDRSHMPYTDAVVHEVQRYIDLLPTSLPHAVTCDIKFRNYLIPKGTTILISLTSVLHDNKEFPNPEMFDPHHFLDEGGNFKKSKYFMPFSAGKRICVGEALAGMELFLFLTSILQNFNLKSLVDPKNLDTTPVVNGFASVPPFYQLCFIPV
Method in brief: (§1)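 Compounds were tested at 10 µM in duplicate in a spectrofluorometric assay, with 0.25% final methanol and 0.25% final acetonitrile. Fluorescence at t = 0 was subtracted from fluorescence after incubation. Signal was compared with solvent-vehicle controls, and percent of control activity was reported as percent inhibition.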

CYP3A4 [4] = biological target: T3, CYP3A4 (Homo sapiens, UniProt P08684); test: Inhibition of human recombinant CYP3A4 at 10 uM by spectrofluorimetry; type: ADME; method in brief: as §1
T3 sequence (P08684 whole entry): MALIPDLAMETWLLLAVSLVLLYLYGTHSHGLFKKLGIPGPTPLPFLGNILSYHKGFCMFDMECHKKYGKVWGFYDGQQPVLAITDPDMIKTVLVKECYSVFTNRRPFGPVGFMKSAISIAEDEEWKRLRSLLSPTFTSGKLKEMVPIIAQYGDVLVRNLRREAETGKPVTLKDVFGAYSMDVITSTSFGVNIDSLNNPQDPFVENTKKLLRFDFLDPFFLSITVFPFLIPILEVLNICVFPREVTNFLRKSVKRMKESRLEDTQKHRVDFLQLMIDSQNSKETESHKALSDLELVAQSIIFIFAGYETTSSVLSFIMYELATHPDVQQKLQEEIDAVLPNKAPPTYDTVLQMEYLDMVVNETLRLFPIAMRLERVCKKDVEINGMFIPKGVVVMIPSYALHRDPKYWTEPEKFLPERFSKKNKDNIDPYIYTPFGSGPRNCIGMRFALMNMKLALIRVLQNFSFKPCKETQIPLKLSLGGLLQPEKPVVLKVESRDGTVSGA

[5] = Displacement of [125I]angiotensin 2 from rat AT1 receptor expressed in african green monkey COS7 cells after 24 hrs; type: cell-based; settings: cos-7
CYP2B6 = biological target: T4, CYP2B6 (Homo sapiens, UniProt P20813); test: Inhibition of human recombinant CYP2B6 at 10 uM by spectrofluorimetry; type: ADME; method in brief: as §1
T4 sequence (P20813 whole entry): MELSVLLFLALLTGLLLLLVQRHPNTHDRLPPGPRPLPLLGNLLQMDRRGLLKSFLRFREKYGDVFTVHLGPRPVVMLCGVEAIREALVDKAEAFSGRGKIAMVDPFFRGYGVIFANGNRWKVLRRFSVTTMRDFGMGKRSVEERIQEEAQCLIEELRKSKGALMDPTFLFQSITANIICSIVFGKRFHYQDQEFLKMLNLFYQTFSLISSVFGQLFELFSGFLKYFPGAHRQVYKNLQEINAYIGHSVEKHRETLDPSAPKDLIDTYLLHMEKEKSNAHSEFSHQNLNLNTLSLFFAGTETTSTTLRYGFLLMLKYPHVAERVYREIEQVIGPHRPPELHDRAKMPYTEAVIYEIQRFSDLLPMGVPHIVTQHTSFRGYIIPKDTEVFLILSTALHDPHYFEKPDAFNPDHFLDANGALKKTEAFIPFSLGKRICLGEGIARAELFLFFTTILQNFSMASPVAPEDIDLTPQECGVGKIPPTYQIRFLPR

CYP2C19 = CYP2C19 (Homo sapiens, UniProt P33261); test: Inhibition of human recombinant CYP2C19 at 10 uM by spectrofluorimetry; type: ADME; method in brief: as §1
CYP2C19, sequence (P33261 whole entry): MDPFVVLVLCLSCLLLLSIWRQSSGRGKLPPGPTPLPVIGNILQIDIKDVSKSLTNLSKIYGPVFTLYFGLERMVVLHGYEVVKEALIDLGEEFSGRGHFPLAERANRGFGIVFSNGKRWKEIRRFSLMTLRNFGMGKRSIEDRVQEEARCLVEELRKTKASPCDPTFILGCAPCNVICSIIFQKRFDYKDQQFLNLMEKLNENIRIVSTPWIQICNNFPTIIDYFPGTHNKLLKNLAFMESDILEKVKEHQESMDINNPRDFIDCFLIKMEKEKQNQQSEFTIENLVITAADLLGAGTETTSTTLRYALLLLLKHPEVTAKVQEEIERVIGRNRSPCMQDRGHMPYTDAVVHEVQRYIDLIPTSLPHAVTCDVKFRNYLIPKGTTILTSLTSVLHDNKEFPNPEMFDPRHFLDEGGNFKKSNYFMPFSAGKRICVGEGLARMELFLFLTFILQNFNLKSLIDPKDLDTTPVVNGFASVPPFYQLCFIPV

CYP3A5 = CYP3A5 (Homo sapiens, UniProt P20815); test: Inhibition of human recombinant CYP3A5 at 10 uM by spectrofluorimetry; type: ADME; method in brief: as §1
CYP3A5, sequence (P20815 whole entry): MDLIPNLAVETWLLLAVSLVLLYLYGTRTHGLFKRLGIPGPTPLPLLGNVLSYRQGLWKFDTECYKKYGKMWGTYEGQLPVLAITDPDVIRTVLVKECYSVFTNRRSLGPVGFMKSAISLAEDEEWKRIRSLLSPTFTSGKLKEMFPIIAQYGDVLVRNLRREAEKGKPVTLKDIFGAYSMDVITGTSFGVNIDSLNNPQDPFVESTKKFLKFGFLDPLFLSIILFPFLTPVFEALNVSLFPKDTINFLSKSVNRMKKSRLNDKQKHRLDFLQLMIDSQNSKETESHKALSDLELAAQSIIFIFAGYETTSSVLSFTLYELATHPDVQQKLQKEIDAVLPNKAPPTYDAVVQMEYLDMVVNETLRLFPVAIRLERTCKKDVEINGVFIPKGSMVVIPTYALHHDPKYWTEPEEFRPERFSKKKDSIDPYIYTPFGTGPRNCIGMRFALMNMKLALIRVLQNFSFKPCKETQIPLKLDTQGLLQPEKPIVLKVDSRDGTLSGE

CYP2E1 = CYP2E1 (Homo sapiens, UniProt P05181); test: Inhibition of human recombinant CYP2E1 at 10 uM by spectrofluorimetry; type: ADME; method in brief: as §1
CYP2E1, sequence (P05181 whole entry): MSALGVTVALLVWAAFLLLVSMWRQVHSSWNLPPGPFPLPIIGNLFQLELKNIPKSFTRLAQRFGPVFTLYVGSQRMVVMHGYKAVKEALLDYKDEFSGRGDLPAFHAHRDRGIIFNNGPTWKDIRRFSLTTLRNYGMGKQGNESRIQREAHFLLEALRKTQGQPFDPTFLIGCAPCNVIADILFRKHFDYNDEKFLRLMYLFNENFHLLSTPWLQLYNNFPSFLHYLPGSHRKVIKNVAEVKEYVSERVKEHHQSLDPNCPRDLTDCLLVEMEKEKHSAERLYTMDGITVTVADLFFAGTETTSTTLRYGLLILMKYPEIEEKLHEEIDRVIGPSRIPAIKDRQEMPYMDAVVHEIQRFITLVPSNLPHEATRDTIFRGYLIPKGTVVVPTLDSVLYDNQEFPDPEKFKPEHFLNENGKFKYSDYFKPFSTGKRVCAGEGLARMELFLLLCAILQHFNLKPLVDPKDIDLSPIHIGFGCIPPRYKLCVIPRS

NG108-15 [6] = test: Agonist activity at AT2 receptor in rat/mouse hybrid NG108-15 cells assessed as induction of neurite growth at 0.1 nM after 3 days by phase contrast microscopy; type: functional, cell-based
Method in brief: (§2)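 NG108-15 cells (passage 7–30) were grown in DMEM with 10% FBS, HAT and gentamycin at 37 °C in 7% CO2. Cells were stimulated once daily for three days, starting 24 h after plating. When used, PD123,319 (1 µM) was added 30 min before agonist. After 3 days, cells were scored from phase-contrast micrographs: positive meant at least one neurite longer than the cell body, expressed as % of total cells. At least 140 cells were counted in three independent experiments.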

NG108-15 [7] = test: Agonist activity at AT2 receptor in rat/mouse hybrid NG108-15 cells assessed as induction of neurite growth at 0.1 nM after 3 days by phase contrast microscopy in presence of 1 uM AT2 receptor antagonist PD-123319; type: functional, cell-based; method in brief: as §2
NG108-15 [8] = test: Cytotoxicity against rat/mouse hybrid NG108-15 cells up to 1 uM; type: cell-based
Method in brief: (§3)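 NG108-15 cells were cultured for three days with test compound at 1 pM to 1 µM. Cell death was then judged by phase-contrast microscopy.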

NG108-15 [9] = test: Cytotoxicity against rat/mouse hybrid NG108-15 cells at 1 uM; type: cell-based; settings: ng108-15, 1 µM; method in brief: as §3
NG108-15 [10] = test: Agonist activity at AT2 receptor in rat/mouse hybrid NG108-15 cells assessed as induction of neurite growth at 100 nM after 3 days by phase contrast microscopy; type: functional, cell-based; settings: 0.1 nM, in the assay text read “at 0.1 nM” for “at 100 nM”; method in brief: as §2
CYP2C9 [11] = biological target: T2, CYP2C9; test: Inhibition of CYP2C9 at 10 uM; type: ADME; method in brief: as §1
CYP3A4 [12] = biological target: T3, CYP3A4; test: Inhibition of CYP3A4 at 10 uM; type: ADME; method in brief: as §1
CYP1A2 = biological target: T5, CYP1A2 (Homo sapiens, UniProt P05177); test: Inhibition of human recombinant CYP1A2 at 10 uM by spectrofluorimetry; type: ADME; method in brief: as §1
T5 sequence (P05177 whole entry): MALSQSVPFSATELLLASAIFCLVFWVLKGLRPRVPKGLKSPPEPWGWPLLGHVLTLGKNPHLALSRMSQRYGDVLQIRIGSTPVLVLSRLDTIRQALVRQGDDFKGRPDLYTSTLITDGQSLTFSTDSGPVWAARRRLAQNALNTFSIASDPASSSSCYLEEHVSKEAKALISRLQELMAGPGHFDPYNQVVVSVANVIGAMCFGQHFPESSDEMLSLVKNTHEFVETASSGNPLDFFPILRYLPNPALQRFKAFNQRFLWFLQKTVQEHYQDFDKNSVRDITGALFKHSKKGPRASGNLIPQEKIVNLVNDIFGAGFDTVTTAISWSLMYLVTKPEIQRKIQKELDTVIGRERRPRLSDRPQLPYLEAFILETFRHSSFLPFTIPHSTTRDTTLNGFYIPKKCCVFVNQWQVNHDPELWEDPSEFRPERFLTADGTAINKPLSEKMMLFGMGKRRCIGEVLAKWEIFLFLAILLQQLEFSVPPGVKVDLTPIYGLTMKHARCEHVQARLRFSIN

Row | Structure (SMILES) | Ki [1] | Ki [2] | inhibition at 10 µM (CYP2C9 [3]) | inhibition at 10 µM (CYP3A4 [4]) | also measured
1 | CCCCOC(=O)NS(=O)(=O)c1sc(CC(C)C)cc1-c1ccc(CN2C(=O)CN(C)C2=O)cc1 | > 10000 nM | 68.6 nM | 40% | 25% | 
2 | CCCCOC(=O)NS(=O)(=O)c1sc(CC(C)C)cc1-c1ccc(Cn2ccc(C(F)(F)F)n2)cc1 | > 10000 nM | 9.5 nM | 56% | 33% | 
3 | CCCCOC(=O)NS(=O)(=O)c1sc(CC(C)C)cc1-c1ccc(Cn2cnc(C(F)(F)F)c2)cc1 | > 10000 nM | 7.3 nM | 31% | 71% | 
4 | CCCCOC(=O)NS(=O)(=O)c1sc(CC(C)C)cc1-c1ccc(CN2C(=O)N(C)C(C)(C)C2=O)cc1 | > 10000 nM | 3.6 nM | 38% | 20% | 
5 | CCCCOC(=O)NS(=O)(=O)c1sc(CC(C)C)cc1-c1ccc(C(=O)c2ncco2)cc1 | > 10000 nM | 13.8 nM | 75% | 36% | 
6 | CCCCOC(=O)NS(=O)(=O)c1sc(CC(C)C)cc1-c1ccc(C(=O)c2ccnn2C)cc1 | > 10000 nM | 3.4 nM |  |  | 
7 | CCCCOC(=O)NS(=O)(=O)c1sc(CC(C)C)cc1-c1ccc(Cn2cnnn2)cc1 | > 10000 nM | 49 nM |  |  | 
8 | CCCCOC(=O)NS(=O)(=O)c1sc(CC(C)C)cc1-c1ccc(CN2CCOCC2)cc1 | > 10000 nM | 280 nM |  |  | 
9 | CCCCOC(=O)NS(=O)(=O)c1sc(CC(C)C)cc1-c1ccc(C(=O)c2nccs2)cc1 | > 10000 nM | 18.6 nM | 92% | 16% | 
10 | CCCCOC(=O)NS(=O)(=O)c1sc(CC(C)C)cc1-c1ccc(CN2CCN(C)C2=O)cc1 | > 10000 nM | 16.5 nM | 24% | 20% | 
11 | CCCCOC(=O)NS(=O)(=O)c1sc(CC(C)C)cc1-c1ccc(Cn2cnccc2=O)cc1 | > 10000 nM | 108 nM |  |  | 
12 | CCCCOC(=O)NS(=O)(=O)c1sc(CC(C)C)cc1-c1ccc(Cc2ncco2)cc1 | > 10000 nM | 3.9 nM | 83% | 57% | 
13 | Cc1cc(Cn2cnc3c2C[C@@H](C(=O)O)N(C(=O)C(c2ccccc2)c2ccccc2)C3)ccc1N(C)C | > 10000 nM |  |  |  | 
14 | CCCCOC(=O)NS(=O)(=O)c1sc(CC(C)C)cc1-c1ccc(CN2CCSC2)cc1 | > 10000 nM | 280 nM |  |  | 
15 | CCCCOC(=O)NS(=O)(=O)c1sc(CC(C)C)cc1-c1ccc(Cc2ccsc2)cc1 | > 10000 nM | 175 nM |  |  | 
16 | CCCCOC(=O)NS(=O)(=O)c1sc(CC(C)C)cc1-c1ccc(Cn2c(CC)nc3c(C)cc(C)nc32)cc1 |  |  |  |  | IC50 [5]: 1.1 nM
17 | CCCCOC(=O)NS(=O)(=O)c1sc(CC(C)C)cc1-c1ccc(Cn2cnc(C)c2)cc1 | > 10000 nM | 17.6 nM | 37% | 44% | 
18 | CCCCOC(=O)NS(=O)(=O)c1sc(CC(C)C)cc1-c1ccc(Cn2ncnn2)cc1 | > 10000 nM | 16 nM |  |  | 
19 | CCCCOC(=O)NS(=O)(=O)c1sc(CC(C)C)cc1-c1ccc(Cn2cccn2)cc1 | > 10000 nM | 2.3 nM | 23% | 16% | inhibition at 10 µM (CYP2B6): 29%; inhibition at 10 µM (CYP2C19): 12%; inhibition at 10 µM (CYP3A5): 20%
20 | CCCCOC(=O)NS(=O)(=O)c1sc(CC(C)C)cc1-c1ccc(CN2CCCC2=O)cc1 | > 10000 nM | 3.5 nM | 24% | 28% | inhibition at 10 µM (CYP2B6): 33%; inhibition at 10 µM (CYP2C19): 25%; inhibition at 10 µM (CYP2E1): 5%; inhibition at 10 µM (CYP3A5): 25%; Activity (NG108-15 [6]): Active; Activity (NG108-15 [7]): inactive; Activity (NG108-15 [8]): Non-toxic; Activity (NG108-15 [9]): Toxic; Activity (NG108-15 [10]): Active
21 | CCCCOC(=O)NS(=O)(=O)c1sc(CC(C)C)cc1-c1ccc(Cc2nccs2)cc1 | > 10000 nM | 3.2 nM | 86% | 70% | 
22 | CCCCOC(=O)NS(=O)(=O)c1sc(CC(C)C)cc1-c1ccc(CN2CCC(=O)CC2)cc1 | > 10000 nM | 16.1 nM | 71% | 51% | 
23 | CCCCOC(=O)NS(=O)(=O)c1sc(CC(C)C)cc1-c1ccc(C(=O)c2nccn2C)cc1 | > 10000 nM | 2.9 nM | 38% | 14% | inhibition at 10 µM (CYP2C19): 6%; inhibition at 10 µM (CYP3A5): 17%
24 | CCCCOC(=O)NS(=O)(=O)c1sc(CC(C)C)cc1-c1ccc(Cn2ccnc2)cc1 [BULOXIBUTID] | > 10000 nM |  | 94% | 82% | inhibition at 10 µM (CYP2C9 [11]): 94%; inhibition at 10 µM (CYP3A4 [12]): 82%; inhibition at 10 µM (CYP1A2): 63%; inhibition at 10 µM (CYP2B6): 40%; inhibition at 10 µM (CYP2C19): 67%
25 | CCCCOC(=O)NS(=O)(=O)c1sc(CC(C)C)cc1-c1ccc(C(=O)c2cccs2)cc1 | > 10000 nM | 18.8 nM |  |  | 
26 | CCCCOC(=O)NS(=O)(=O)c1sc(CC(C)C)cc1-c1ccc(CN2C(=O)CCC2=O)cc1 | > 10000 nM | > 10000 nM |  |  | 
27 | CCCCc1nc(Cl)c(CO)n1Cc1ccc(-c2ccccc2-c2nnn[nH]2)cc1 [LOSARTAN] | 12.1 nM |  |  |  | 
28 | CCCCOC(=O)NS(=O)(=O)c1sc(CC(C)C)cc1-c1ccc(Cc2nnc(C(F)(F)F)o2)cc1 | > 10000 nM | 328 nM |  |  | 
